These results are taken from ChEMBL document CHEMBL4219021, “Discovery of a Small-Molecule Degrader of Bromodomain and Extra-Terminal (BET) Proteins with Picomolar Cellular Potencies and Capable of Achieving Tumor Regression” (J Med Chem, 2018).

The source made the active and inactive calls. No cut-off for these calls is given here.

Test [1] deals with T1, Protein cereblon/Bromodomain-containing protein 3/Cullin-4A (Homo sapiens) (UniProt Q15059+Q96SW2+Q13619). As to the kind of experiment: Induction of cereblon/cullin 4A-mediated BRD3 degradation in human RS4:11 cells at 1 nM after 3 hrs in presence of proteosome inhibitor MG-132 by Western blot method. The test is classed as cell-based.
T1 sequence (Q13619 whole entry, looked up): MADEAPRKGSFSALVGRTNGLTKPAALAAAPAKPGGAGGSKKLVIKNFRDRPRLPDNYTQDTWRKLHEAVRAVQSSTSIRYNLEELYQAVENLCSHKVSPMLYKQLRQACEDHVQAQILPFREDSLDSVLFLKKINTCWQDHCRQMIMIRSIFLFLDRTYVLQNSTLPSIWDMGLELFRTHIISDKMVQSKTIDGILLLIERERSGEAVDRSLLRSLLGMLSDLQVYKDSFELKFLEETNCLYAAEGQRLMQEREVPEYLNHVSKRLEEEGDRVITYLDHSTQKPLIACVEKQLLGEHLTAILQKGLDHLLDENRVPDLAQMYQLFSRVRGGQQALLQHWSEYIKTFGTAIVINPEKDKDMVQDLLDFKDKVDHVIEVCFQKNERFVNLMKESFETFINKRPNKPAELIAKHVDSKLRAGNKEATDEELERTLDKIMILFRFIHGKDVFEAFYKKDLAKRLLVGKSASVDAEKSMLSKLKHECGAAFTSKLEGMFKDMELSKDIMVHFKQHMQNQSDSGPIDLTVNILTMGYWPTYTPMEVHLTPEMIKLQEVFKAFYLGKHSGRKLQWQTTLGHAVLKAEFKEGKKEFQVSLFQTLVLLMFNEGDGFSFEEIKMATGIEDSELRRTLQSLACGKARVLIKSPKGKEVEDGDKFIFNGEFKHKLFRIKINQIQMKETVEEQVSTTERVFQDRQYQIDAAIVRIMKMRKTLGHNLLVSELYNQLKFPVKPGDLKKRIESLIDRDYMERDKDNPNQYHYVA
T1 sequence (Q15059 whole entry, looked up): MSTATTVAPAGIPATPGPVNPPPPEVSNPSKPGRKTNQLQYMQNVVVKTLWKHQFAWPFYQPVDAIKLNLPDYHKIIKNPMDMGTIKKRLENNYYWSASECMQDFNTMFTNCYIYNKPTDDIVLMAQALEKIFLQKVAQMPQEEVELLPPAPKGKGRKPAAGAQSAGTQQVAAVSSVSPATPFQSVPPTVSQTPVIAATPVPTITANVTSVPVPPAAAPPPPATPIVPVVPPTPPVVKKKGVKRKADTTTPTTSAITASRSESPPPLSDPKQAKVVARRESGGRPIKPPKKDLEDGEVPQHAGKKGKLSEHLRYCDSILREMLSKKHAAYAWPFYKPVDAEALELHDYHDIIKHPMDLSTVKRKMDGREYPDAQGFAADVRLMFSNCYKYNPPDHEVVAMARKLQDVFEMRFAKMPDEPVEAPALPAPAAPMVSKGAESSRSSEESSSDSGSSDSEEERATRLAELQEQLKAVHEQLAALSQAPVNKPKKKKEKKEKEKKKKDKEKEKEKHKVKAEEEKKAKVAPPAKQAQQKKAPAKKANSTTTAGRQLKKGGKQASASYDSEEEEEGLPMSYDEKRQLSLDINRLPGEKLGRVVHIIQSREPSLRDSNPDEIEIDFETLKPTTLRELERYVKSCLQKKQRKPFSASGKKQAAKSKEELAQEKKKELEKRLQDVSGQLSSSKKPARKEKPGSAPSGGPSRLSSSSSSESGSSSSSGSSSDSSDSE
T1 sequence (Q96SW2 whole entry, looked up): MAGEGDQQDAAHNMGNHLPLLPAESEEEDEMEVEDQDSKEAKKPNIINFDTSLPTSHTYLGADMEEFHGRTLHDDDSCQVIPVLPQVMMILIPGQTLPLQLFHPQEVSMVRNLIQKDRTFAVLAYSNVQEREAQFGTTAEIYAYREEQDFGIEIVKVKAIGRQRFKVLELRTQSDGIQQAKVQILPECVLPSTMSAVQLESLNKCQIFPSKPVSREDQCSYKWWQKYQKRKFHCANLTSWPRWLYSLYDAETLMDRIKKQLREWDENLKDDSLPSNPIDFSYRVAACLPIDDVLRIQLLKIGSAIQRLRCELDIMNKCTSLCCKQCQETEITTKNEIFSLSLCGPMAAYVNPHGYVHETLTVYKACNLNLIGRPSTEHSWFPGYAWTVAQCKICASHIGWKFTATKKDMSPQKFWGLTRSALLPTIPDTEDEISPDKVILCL
For test [2], the system named is Mus musculus. As to the kind of experiment: Increase in PARP cleavage in tumor of SCID mouse xenografted with human RS4:11 cells at 5 mg/kg administered as single dose measured up to 6 hrs by Western blot method. The test is classed as functional, organism-based. In a few lines: (§1)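 SCID mice bearing subcutaneous RS4;11 tumors received a single 5 mg/kg iv dose. Sacrificed at 1, 3, 6 and 24 h, with vehicle controls at 6 h, two mice per time point. Tumors ground in liquid nitrogen and lysed in CHAPS buffer, then immunoblotted for BRD2/3/4, c-Myc, PARP/cleaved PARP and caspase-3/cleaved caspase-3. Actin served as loading control.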

Test [3] deals with T2, Protein cereblon/Bromodomain-containing protein 2/Cullin-4A (Homo sapiens) (UniProt P25440+Q96SW2+Q13619). As to the kind of experiment: Induction of cereblon/cullin 4A-mediated BRD2 degradation in human RS4:11 cells at 1 nM after 3 hrs in presence of cereblon inhibitor lenalidomide by Western blot method. The test is classed as cell-based.
T2 sequence (P25440 whole entry, looked up): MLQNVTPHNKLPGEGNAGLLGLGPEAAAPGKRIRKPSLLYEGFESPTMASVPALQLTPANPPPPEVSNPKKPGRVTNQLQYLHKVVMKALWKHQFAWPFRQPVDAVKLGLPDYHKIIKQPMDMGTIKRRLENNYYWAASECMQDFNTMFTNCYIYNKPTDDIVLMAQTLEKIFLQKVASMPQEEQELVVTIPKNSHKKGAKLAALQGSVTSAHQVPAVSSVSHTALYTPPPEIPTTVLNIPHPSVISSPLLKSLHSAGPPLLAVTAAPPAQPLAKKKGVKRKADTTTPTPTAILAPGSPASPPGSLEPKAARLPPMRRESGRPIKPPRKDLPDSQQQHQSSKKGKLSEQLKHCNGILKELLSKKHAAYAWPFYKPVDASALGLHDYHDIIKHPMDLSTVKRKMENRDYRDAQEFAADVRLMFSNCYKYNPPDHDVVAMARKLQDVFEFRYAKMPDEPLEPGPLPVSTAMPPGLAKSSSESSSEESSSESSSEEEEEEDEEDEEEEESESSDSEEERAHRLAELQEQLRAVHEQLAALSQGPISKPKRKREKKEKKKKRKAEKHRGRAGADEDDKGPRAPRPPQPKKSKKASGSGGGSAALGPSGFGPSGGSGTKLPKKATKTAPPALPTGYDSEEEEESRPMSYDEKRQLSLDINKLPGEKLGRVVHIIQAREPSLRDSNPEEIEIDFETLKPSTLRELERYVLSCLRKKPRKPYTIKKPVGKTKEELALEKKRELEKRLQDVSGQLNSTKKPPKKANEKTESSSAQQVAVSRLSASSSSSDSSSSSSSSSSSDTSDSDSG
T2 sequence (Q13619 whole entry, looked up): as the sequence (Q13619 whole entry, looked up) above
T2 sequence (Q96SW2 whole entry, looked up): as the sequence (Q96SW2 whole entry, looked up) above
Test [4] has as its target T1, Protein cereblon/Bromodomain-containing protein 3/Cullin-4A (Homo sapiens). The experiment in a line: Induction of cereblon/cullin 4A-mediated BRD3 degradation in human RS4:11 cells at 1 nM after 3 hrs in presence of NAE inhibitor MLN4924 by Western blot method. The class given is cell-based.
The test system of test [5] is Mus musculus. As to the kind of experiment: In vivo induction of cereblon/cullin 4A-mediated BRD4 degradation in tumor of SCID mouse xenografted with human RS4:11 cells at 5 mg/kg, iv administered as single dose measured after 24 hrs by Western blot method. The test is classed as functional, organism-based. In a few lines:
as §1

In test [6] the target is T1, Protein cereblon/Bromodomain-containing protein 3/Cullin-4A (Homo sapiens). The experiment in a line: Induction of cereblon/cullin 4A-mediated BRD3 degradation in human RS4:11 cells after 3 hrs by Western blot method. The test is classed as cell-based. In a few lines:
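RS4;11 cells (2 × 10⁶/well) treated for 3 h at the indicated concentrations. Lysed in RIPA with protease inhibitors and immunoblotted for BRD2, BRD3 and BRD4 with specific antibodies.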

Test [7] has as its system Mus musculus. The experiment in a line: In vivo induction of cereblon/cullin 4A-mediated BET degradation in tumor of SCID mouse xenografted with human RS4:11 cells assessed as downregulation of c-Myc level at 5 mg/kg, iv administered as single dose measured up to 6 hrs by Western blot method. The test is classed as functional, organism-based. Summed up: as §1
The species named for a further test is Homo sapiens. As to the kind of experiment: Induction of cereblon/cullin 4A-mediated BET degradation in human RS4:11 cells assessed as downregulation of c-myc protein level at 0.1 nM after 24 hrs by Western blot method. The test is classed as cell-based. In a few lines: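 RS4;11 cells (2 × 10⁶/well) treated for 24 h at the indicated concentrations. Lysed in RIPA with protease inhibitors and immunoblotted for BRD2, BRD3, BRD4, c-Myc and PARP, with GAPDH as loading control.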

The target in test [8] is T3, Protein cereblon/Bromodomain-containing protein 4/Cullin-4A (Homo sapiens) (UniProt O60885+Q96SW2+Q13619). As to the kind of experiment: Induction of cereblon/cullin 4A-mediated BRD4 degradation in human RS4:11 cells after 3 hrs by Western blot method. The test is classed as cell-based. In a few lines:
(§2)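 Western blot of RS4;11 cells (2 × 10⁶ cells/well) in RPMI 1640 with 10% FBS, 37 °C, 5% CO₂, used within three months of thawing. Compound exposure was 3 h or 24 h at the indicated concentrations. Cells were lysed in RIPA with protease inhibitors, and BRD2, BRD3 and BRD4 were detected with specific antibodies, with GAPDH as loading control.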

Test [9] concerns Mus musculus. The experiment in a line: In vivo induction of cereblon/cullin 4A-mediated BRD3 degradation in tumor of SCID mouse xenografted with human RS4:11 cells at 5 mg/kg, iv administered as single dose measured after 24 hrs by Western blot method. The test is classed as functional, organism-based. Summed up: as §1
Test [10] has as its target T2, Protein cereblon/Bromodomain-containing protein 2/Cullin-4A (Homo sapiens). The experiment in a line: Induction of cereblon/cullin 4A-mediated BRD2 degradation in human RS4:11 cells at 1 nM after 3 hrs in presence of BET inhibitor 4-((3-Cyclopropyl-1-ethyl-1H-pyrazol-5-yl)amino)-7-(3,5-dimethylisoxazol-4-yl)-6-methoxy-N-methyl-9H-pyrimido[4,5-b]-indole-2-carboxamide by Western blot method. The test is classed as cell-based.

Test [11] concerns the target T3, Protein cereblon/Bromodomain-containing protein 4/Cullin-4A (Homo sapiens). The experiment in a line: Induction of cereblon/cullin 4A-mediated BRD4 degradation in human RS4:11 cells at 0.03 nM after 24 hrs by Western blot method. The test is classed as cell-based. Summed up:
as §2

Test [12] has as its target T1, Protein cereblon/Bromodomain-containing protein 3/Cullin-4A (Homo sapiens). The experiment in a line: Induction of cereblon/cullin 4A-mediated BRD3 degradation in human RS4:11 cells at 1 nM after 3 hrs in presence of BET inhibitor 4-((3-Cyclopropyl-1-ethyl-1H-pyrazol-5-yl)amino)-7-(3,5-dimethylisoxazol-4-yl)-6-methoxy-N-methyl-9H-pyrimido[4,5-b]-indole-2-carboxamide by Western blot method. The class given is cell-based.

On to `CCn1nc(C2CC2)cc1Nc1nc(C(=O)NCCCCCc2cccc3c2CN(C2CCC(=O)NC2=O)C3=O)nc2[nH]c3cc(-c4c(C)noc4C)c(OC)cc3c12` (stereo not drawn), for which the outcome in [1], in test [3], in test [4], in test [10] and in [12] was inactive. For the same molecule, the result (with Mus musculus [2]; with Mus musculus [5]; in the test with Mus musculus [7]; in the test filed under Homo sapiens; with Mus musculus [9]; in [11]) was Active. The Activity entry in [6] and in [8] was “Dose-dependent effect” in each case.
